Assay results from different studies.
Each line is one published result; the experiments were not run side by side.
Target: Fibroblast growth factor receptor 2 (FGFR2, Homo sapiens, UniProt P21802)

Compound	effect on	method	concentration	remaining binding [%]
O=C(O)[C@H]1[C@H](Cn2nnc3ccccc3c2=O)CC[C@@H]1C(=O)c1ccc(OCCC2CCOCC2)cc1	cell-free assay	competition with immobilised ligand	1 µM	100
C[C@H]1CCN(c2nccc(-c3cnn4ncccc34)n2)C1	binding	–	1 µM	100
COc1ncc2cc3ccccc3nc2c1C#N	cell-free assay	competition with immobilised ligand	5 µM	93
Cn1nc(C(=O)NCc2ccc(C(=O)O)cc2)cc1-c1ccc2[nH]ccc2c1	cell-free assay	competition with immobilised ligand	0.1 µM	87
CC(C)(C)c1ccc(-c2nc(CBr)nn2-c2cccc(O)c2)cc1	cell-free assay	competition with immobilised ligand	10 µM	95
Nc1ncc2c(n1)-c1c([nH]c3ccc(C#CC4CC4)cc13)CCCC2	binding	competition with immobilised ligand	1 µM	99
CN(CCCC(F)(F)F)c1nccc(-c2cnn3ncccc23)n1	binding	–	1 µM	89
O=C(NCC1CCOCC1)c1n[nH]cc1NC(=O)c1c(F)cccc1F	binding	competition with immobilised ligand	1 µM	100
C[C@@H]1CN(c2ccc3ncc(-c4ccc5[nH]nc(C6CC6)c5c4)n3n2)C[C@H](C)O1	binding	competition with immobilised ligand	0.5 µM	100
N[C@H]1CCN(c2nccc(-c3cnn4ncccc34)n2)C1	binding	–	1 µM	92
Cc1cnc(Nc2ccc(C(=O)N3CCC(N4CCCC4)CC3)cc2)nc1-c1cc2ccccc2s1	binding	competition with immobilised ligand	1 µM	14
COc1cnc(Nc2cccc(S(N)(=O)=O)c2)nc1N1CCN(c2ccccc2)C(=O)C1	binding	competition with immobilised ligand	1 µM	90
c1cnn2ncc(-c3ccnc(N4CCC45COC5)n3)c2c1	binding	–	1 µM	100
CC(=O)c1c(NS(C)(=O)=O)c2cc(-c3ccc(Cl)cc3)c(-c3ccc(Cl)cc3Cl)nc2n(C)c1=O	cell-free assay	competition with immobilised ligand	1 µM	92
c1cncc(-c2cccc(Nc3nccc(NC4CCCCC4)n3)c2)c1	binding	competition with immobilised ligand	10 µM	22
CCC(=O)N[C@@H]1CC[C@H](C(=O)N(C)c2ccc(-c3nc4ccccc4o3)cc2)C1	cell-free assay	competition with immobilised ligand	1 µM	86
O=C(c1ccc(Nc2nccc(-c3cc4ccccc4s3)n2)cc1)N1CCC(N2CCCC2)CC1	binding	competition with immobilised ligand	1 µM	77
CC1CCCN1c1nccc(-c2cnn3ncccc23)n1 (centres unmarked)	binding	–	1 µM	100
Cc1nccc(COC(=O)N2C[C@@H]3[C@@H](CNC(=O)c4ccc5[nH]nnc5c4)[C@@H]3C2)n1	cell-free assay	competition with immobilised ligand	1 µM	78
Cc1cnn2ncc(-c3ccnc(N(C)C)n3)c2c1	binding	–	1 µM	98
FC(F)(F)Oc1cccc(-c2cnc3ccc(-c4ccncc4)nn23)c1	cell-free assay	competition with immobilised ligand	5 µM	81
O=C(NCCCN1CCOCC1)c1ccc(Nc2nccc(-c3cc4ccccc4s3)n2)cc1	binding	competition with immobilised ligand	1 µM	84
O=C(O)c1cc(-c2ccc(C3CCNCC3)cc2)c2ccc(-c3ccc(C(F)(F)F)cc3)cc2c1	cell-free assay	competition with immobilised ligand	1 µM	100
F[C@@H]1CCN(c2nccc(-c3cnn4ncccc34)n2)C1	binding	–	1 µM	100
Cc1cc(C)c(-n2ccn3nc(-c4cccnc4)cc23)cc1NC(=O)c1cc(C#N)cc(S(F)(F)(F)(F)F)c1	cell-free assay	competition with immobilised ligand	0.1 µM	84.3
COc1cnc(Nc2cccc(S(N)(=O)=O)c2)nc1N1CCN(c2ccccc2)CC1	binding	competition with immobilised ligand	1 µM	90
